# Source: PubChem BioAssay
# Only a selection was taken, and hits are over-represented in it overall.
# S1P3 antagonist = S1P3 (human) receptor antagonism. inhibition, % at 4.98 µM. 170,000 compounds, 0.27% hits. AID 485. CHO S1P3 NFAT-BLA reporter, FRET fluorescence, antagonist mode. Q99500;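 active means inhibition above the plate cutoff, the mean inhibition of test wells on that plate plus 3 SD, cut at about 28% in these data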;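 further: cells challenged with S1P at its EC80 of 0.8 µM; blue over green emission ratio from cleaved BLA substrate after 4 h stimulation; 0% = S1P-stimulated wells and 100% = unstimulated DMSO-only wells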
# L major viab = Leishmania major promastigote growth inhibition. AID 1063. inhibition, % at 10 µM. Leishmania major promastigotes, resazurin fluorescence viability. 200,000 compounds, 9% hits; in the data active means inhibition above about 50%;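 further: promastigotes grown with compound for 44 hours at 28 °C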
# MDM2 E3 inh = Mdm2 E3 ligase (human) inhibition. AID 1230. Q00987. cell-based MDM2 ubiquitination luciferase reporter, 2 h; 0 = plate control, 100 = twice control, blank-subtracted. signal enhancement, % at 5 µM. 210,000 compounds, 0.11% hits;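 active means signal enhancement of 30% or more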;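 further: luminescence tracks abundance of the self-degrading MDM2-luciferase fusion protein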
#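 Test system: mammalian cells stably expressing self-ubiquitinating, self-degrading MDM2 E3–luciferase fusion; Amount: 2000 cells in each well; Medium: DMEM; Schedule: 4 h settle plus 2 h compound, 37 °C; Technique: SteadyLite luciferase luminescence after 15 min room-temperature reagent incubation; Benchmarks: plate control and blank wells.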
# S1P4 antagonist = human S1P4 receptor antagonism. S1P4-expressing cells, antagonist mode, reporter read-out. inhibition, % at 4.98 µM. 220,000 compounds, 0.26% hits. AID 1510; in the data active means inhibition above about 29%;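 further: 0% = wells stimulated with agonist and 100% = vehicle wells without agonist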
# Target sequence (O95977 whole entry, looked up): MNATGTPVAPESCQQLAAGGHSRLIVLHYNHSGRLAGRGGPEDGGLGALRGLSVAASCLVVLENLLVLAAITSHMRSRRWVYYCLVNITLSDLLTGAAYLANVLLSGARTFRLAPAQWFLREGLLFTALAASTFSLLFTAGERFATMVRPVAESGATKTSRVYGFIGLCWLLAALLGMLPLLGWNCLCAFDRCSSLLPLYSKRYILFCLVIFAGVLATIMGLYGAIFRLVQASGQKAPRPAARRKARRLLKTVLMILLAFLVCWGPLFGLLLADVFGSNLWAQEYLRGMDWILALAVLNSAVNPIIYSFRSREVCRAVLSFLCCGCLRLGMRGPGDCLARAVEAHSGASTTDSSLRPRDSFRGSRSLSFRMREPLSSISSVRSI
# S1P4 agonist = human S1P4 receptor agonism; activation, % at 4.98 µM; 220,000 compounds, 0.35% hits; AID 1509; S1P4-expressing cell line, agonist reporter assay; O95977; in the data active means activation above about 11%;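 further: 0% = DMSO vehicle and 100% = reference agonist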
# * = called active by the depositor; / = not tested or not shown.
SMILES,S1P3 antagonist,L major viab,MDM2 E3 inh,S1P4 antagonist,S1P4 agonist
CCOCCN1CCN(c2c(C)c(C)nc3cc(-c4cc(OC)cc(OC)c4)nn23)CC1,/,83*,-11,13,-3
CCc1c(C)nc(N)n2c(SCC(=O)N3CCN(c4ccccc4OC)CC3)nnc12,-16,/,/,/,/
COc1ccc(-c2cc(C(F)F)n3ncc(C(=O)Nc4cccc(S(=O)(=O)N5CCOCC5)c4)c3n2)cc1,-13,65*,-3,3,1
CCn1c(C)cc(/C=C2/NC(=O)N(c3ccccc3)C2=O)c1C,-10,17,-7,-12,2
CC(=O)C(Cc1ccccc1)NC(=O)CN1CCN(Cc2ccccc2)CC1 (stereo unspecified),-3,65*,6,3,1
Cn1cc(/C=N/n2cnc3sc4c(c3c2=O)CCCC4)c2ccccc21,8,12,-9,-7,0
CCOC(=O)c1sc2nc(C)nc(SCC(=O)N(C)C3CCS(=O)(=O)C3)c2c1C (stereo unspecified),2,24,-12,9,0
Cc1ncc(CN2CCN(Cc3ccc(F)cc3)C(CCO)C2)s1 (stereo unspecified),-16,-3,-6,-3,0
CCCn1c(C)cc(C(=O)CSc2nc3ccccc3c(=O)n2Cc2ccco2)c1C,-7,89*,6,-12,-1
CCN1CCCC1CNS(=O)(=O)c1ccc(Cl)c(C(F)(F)F)c1 (stereo unspecified),-6,81*,-2,1,-1
Cc1cc(C)cc(NC(=S)/C(=C(\[O-])c2ccc(Cl)cc2Cl)[n+]2ccccc2)c1,-8,27,-5,4,2
CN(Cc1ccccc1)c1ccc(N2C(=O)CCCC2=O)cc1[N+](=O)[O-],7,81*,1,-24,1
N#Cc1ccc(CSc2nnc(-c3ccncc3)n2CCc2ccccc2)cc1,-18,90*,-13,-2,0
COc1ccc(NC(=O)Nc2cccc(C(F)(F)F)c2)cn1,-5,3,-12,18,1
Cc1cccc(-c2ncc(CN3CCN(C4CCCC4)C(CCO)C3)cn2)c1 (stereo unspecified),2,64*,-27,-13,2
CN1c2ccsc2C(O)=C(C(=S)Nc2ccc(F)c(Cl)c2)S1(=O)=O,/,-8,12,-9,0
Nc1nc(Nc2ccc(Cl)cc2)nc2ccccc12,/,93*,7,13,-3
COc1ccc(/C=C2\CCc3ccccc3C2=O)cc1Cn1nc(C)c(Br)c1C,/,1,/,-6,-1
O=S(=O)(c1ccc2nc(-c3ccccc3)[nH]c2c1)N1CCN(c2cccc(Cl)c2)CC1,8,4,-3,-8,1
O=C(N/N=C/C(Br)=C\c1ccccc1)c1n[nH]c2c1CCC2,/,54*,-2,24,-1
Cc1c(NC(=O)CCCCCN2C(=O)C3C4C=CC(C4)C3C2=O)c(=O)n(-c2ccccc2)n1C (stereo unspecified),-18,-5,-9,1,1
CC(C)(O)C#Cc1ccc(CN2CCN(C3CCCCC3)C(CCO)C2)cc1 (stereo unspecified),15,-1,-14,-8,1
O=C(c1cc2c(s1)CCCC2)N1CCN(c2ccccc2)CC1,-17,-10,0,-17,1
Oc1c(N=Nc2ccccn2)ccc2ccccc12,/,100*,-50,2,0
CCc1nn2c(=O)cc(CSc3nc4sc5c(c4c(=O)n3C)CCCC5)nc2s1,11,-10,/,-4,2
SMILES,S1P3 antagonist,L major viab,MDM2 E3 inh,S1P4 antagonist,S1P4 agonist
O=C(COc1ncnc2ccccc12)Nc1cccc(S(=O)(=O)N2CCOCC2)c1,-7,3,-12,-9,0
CC(=O)c1coc2ccc(OCCN3CCCCC3)cc12,-13,91*,-9,3,2
CN1/C(=C\C=[N+](C)c2ccccc2)C(C)(C)c2ccccc21,/,100*,-12,-5,-4
COc1ccc(-c2nc(N)n[nH]2)cc1OC,-23,-1,-2,-6,-3
CCCCCCCCOC(=O)C[N+](C)(C)C/C=C(/C)Cl,-3,67*,12,-18,0
COc1cc(C)c(NC(=S)Nc2ccc(C)c(Cl)c2)cc1OC,1,15,-21,0,1
COC(=O)CSc1nc2[nH]ncc2c(=O)[nH]1,-21,2,-8,5,0
NC(=S)N/N=C\c1c(OCc2ccccc2Cl)ccc2ccccc12,16,64*,-2,14,4
CSc1ccc(C(=O)C2CCCN(C(=O)c3ccc4c(c3)no[n+]4[O-])C2)cc1 (stereo unspecified),-11,/,4,0,0
COc1ccccc1NC(=O)COc1ccc(C(F)(F)F)cc1[N+](=O)[O-],/,-7,/,1,-2
O=C1S/C(=C\c2ccc(N3CCOCC3)o2)C(=O)N1Cc1c(F)cccc1Cl,/,4,-9,1,-2
Cc1ccc(N(CC(=O)NCCSCc2ccco2)S(=O)(=O)c2ccc(F)cc2)cc1,-19,69*,-24,11,1
O=C(c1ccccc1)c1ccc(OCCOCCN2CCN(Cc3ccccc3)CC2)cc1,3,56*,-7,-19,1
CCOc1ccc(C2C(C(C)=O)=C(O)C(=O)N2CCc2c[nH]c3ccccc23)cc1 (stereo unspecified),-24,-4,-11,4,-1
O=C(Nc1ccc(Cl)cc1)OCc1cncs1,/,1,-7,-4,-2
CCOc1ccc(CCNc2ccc3nnc(-c4ccccc4)n3n2)cc1OCC,-12,77*,/,2,0
NC(=O)c1sc2nccc(Nc3ccccc3)c2c1N,72*,-11,-10,-6,0
Cc1cc(N2CCCCC2)n2nc(C)c(-c3ccccc3)c2n1,21,8,-11,-24,3
O=C(c1ccccn1)N1N=C2/C(=C/c3ccccc3)CCCC2C1c1ccccc1 (stereo unspecified),-16,94*,-7,5,1
Cc1ccc(CNC(=O)CCc2nnc(Cc3ccc(-c4ccccc4)cc3)o2)o1,5,-6,2,3,1
COc1ccc(CCNS(=O)(=O)c2ccc3c(c2)CCN3C(=O)C2CC2)cc1OC,-22,6,-3,21,1
CCN1C(=O)c2ccccc2S(=O)c2ccc(C(=O)N3CCCC3)cc21 (stereo unspecified),-8,-8,-11,-2,5
COc1ccc(Cn2nnnc2CN(Cc2cc3ccc(C)cc3[nH]c2=O)C2CCCC2)cc1,7,82*,-19,-8,1
O=C(OC(C(=O)Nc1ccc([N+](=O)[O-])cc1Br)c1ccccc1)c1ccccc1 (stereo unspecified),11,100*,-5,-6,1
COc1ccc2cc3cc(C(=O)NCc4ccc5c(c4)OCO5)oc3nc2c1,-7,20,-6,-31,0
Cc1cccc(NC(=O)c2ccc([N+](=O)[O-])s2)c1C,14,100*,/,-13,-1
Cc1sc2nc(-c3cccnc3)nc(Cl)c2c1-c1ccccc1,-2,61*,-1,-9,1
